From ChEMBL document CHEMBL5653631, “A Potent and Selective ULK1 Inhibitor Suppresses Autophagy and Sensitizes Cancer Cells to Nutrient Stress” (iScience, 2018)
Blank lines part the entries; values can stand above or below the compound they belong to.

Experiments:
[1] = target: Serine-protein kinase ATM (Homo sapiens) (UniProt Q13315); test: Inhibition of human recombinant ATM at 500 nM related to control ULK1
Procedure, shortened: (§1)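 Panel of 327 recombinant human kinases, each assayed in vitro by radiometric activity assay in duplicate at a single inhibitor concentration per compound, chosen with reference to its ULK1 inhibition. Activity remaining was expressed as percent of vehicle control, and percent inhibition was calculated as 100 minus percent activity remaining.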

[2] = target: Mitogen-activated protein kinase 14 (Homo sapiens) (UniProt Q16539); test: Inhibition of human recombinant p38alpha at 500 nM in presence of ATP by radiometric assay relative to control
Chain of Mitogen-activated protein kinase 14 (Homo sapiens) (Q16539 whole entry): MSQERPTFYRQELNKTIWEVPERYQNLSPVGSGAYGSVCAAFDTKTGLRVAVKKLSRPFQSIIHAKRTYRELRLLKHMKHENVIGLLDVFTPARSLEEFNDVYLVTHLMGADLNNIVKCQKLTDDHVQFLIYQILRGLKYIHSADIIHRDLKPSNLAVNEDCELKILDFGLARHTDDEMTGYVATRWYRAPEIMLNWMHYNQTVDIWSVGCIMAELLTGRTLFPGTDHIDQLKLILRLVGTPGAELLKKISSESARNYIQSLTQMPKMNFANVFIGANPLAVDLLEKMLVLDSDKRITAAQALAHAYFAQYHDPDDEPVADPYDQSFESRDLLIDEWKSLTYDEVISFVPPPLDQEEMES

[3] = target: Protein kinase C delta type (Homo sapiens) (UniProt Q05655); test: Inhibition of human recombinant PKCd at 15 nM in presence of ATP by radiometric assay relative to control
Chain of Protein kinase C delta type (Homo sapiens) (Q05655 whole entry, looked up): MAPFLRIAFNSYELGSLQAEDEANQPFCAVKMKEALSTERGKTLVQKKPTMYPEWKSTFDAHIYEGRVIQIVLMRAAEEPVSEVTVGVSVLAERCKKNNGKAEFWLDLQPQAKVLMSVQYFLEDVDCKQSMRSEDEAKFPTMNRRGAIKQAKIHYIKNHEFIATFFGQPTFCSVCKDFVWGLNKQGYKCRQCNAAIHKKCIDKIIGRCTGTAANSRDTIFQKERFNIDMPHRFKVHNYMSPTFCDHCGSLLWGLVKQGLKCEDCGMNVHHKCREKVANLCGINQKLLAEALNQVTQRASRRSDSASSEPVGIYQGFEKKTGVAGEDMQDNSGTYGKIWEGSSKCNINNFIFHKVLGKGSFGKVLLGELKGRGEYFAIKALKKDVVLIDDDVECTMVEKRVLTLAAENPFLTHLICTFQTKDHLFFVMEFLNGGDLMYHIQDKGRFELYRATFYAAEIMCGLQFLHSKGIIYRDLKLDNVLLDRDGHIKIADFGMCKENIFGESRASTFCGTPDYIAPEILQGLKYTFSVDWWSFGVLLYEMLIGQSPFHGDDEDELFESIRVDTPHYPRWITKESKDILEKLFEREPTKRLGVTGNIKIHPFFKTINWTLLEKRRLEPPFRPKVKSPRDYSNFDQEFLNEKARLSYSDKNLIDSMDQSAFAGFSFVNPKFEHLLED

[4] = target: Activin receptor type-1-like (Homo sapiens) (UniProt P37023); test: Inhibition of human recombinant ALK1 at 15 nM related to control ULK1; procedure, shortened: as §1
Chain of Activin receptor type-1-like (Homo sapiens) (P37023 whole entry): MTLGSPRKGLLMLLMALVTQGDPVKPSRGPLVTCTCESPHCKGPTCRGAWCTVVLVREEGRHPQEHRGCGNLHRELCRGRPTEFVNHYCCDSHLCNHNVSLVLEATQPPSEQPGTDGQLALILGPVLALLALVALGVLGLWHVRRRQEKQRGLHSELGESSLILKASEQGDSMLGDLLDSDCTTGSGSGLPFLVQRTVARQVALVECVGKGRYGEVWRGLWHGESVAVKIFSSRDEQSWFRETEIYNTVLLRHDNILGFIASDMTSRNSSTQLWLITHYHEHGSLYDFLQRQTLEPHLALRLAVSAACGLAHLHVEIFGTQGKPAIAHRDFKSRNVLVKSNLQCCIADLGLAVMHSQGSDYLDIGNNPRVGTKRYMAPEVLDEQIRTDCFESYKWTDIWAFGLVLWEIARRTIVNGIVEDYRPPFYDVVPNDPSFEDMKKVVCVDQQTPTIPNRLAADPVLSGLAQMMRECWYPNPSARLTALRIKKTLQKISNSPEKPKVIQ

[5] = target: Focal adhesion kinase 1 (Homo sapiens) (UniProt Q05397); test: Inhibition of human recombinant FAK at 15 nM in presence of ATP by radiometric assay relative to control
Chain of Focal adhesion kinase 1 (Homo sapiens) (Q05397 2-1052 limits assumed): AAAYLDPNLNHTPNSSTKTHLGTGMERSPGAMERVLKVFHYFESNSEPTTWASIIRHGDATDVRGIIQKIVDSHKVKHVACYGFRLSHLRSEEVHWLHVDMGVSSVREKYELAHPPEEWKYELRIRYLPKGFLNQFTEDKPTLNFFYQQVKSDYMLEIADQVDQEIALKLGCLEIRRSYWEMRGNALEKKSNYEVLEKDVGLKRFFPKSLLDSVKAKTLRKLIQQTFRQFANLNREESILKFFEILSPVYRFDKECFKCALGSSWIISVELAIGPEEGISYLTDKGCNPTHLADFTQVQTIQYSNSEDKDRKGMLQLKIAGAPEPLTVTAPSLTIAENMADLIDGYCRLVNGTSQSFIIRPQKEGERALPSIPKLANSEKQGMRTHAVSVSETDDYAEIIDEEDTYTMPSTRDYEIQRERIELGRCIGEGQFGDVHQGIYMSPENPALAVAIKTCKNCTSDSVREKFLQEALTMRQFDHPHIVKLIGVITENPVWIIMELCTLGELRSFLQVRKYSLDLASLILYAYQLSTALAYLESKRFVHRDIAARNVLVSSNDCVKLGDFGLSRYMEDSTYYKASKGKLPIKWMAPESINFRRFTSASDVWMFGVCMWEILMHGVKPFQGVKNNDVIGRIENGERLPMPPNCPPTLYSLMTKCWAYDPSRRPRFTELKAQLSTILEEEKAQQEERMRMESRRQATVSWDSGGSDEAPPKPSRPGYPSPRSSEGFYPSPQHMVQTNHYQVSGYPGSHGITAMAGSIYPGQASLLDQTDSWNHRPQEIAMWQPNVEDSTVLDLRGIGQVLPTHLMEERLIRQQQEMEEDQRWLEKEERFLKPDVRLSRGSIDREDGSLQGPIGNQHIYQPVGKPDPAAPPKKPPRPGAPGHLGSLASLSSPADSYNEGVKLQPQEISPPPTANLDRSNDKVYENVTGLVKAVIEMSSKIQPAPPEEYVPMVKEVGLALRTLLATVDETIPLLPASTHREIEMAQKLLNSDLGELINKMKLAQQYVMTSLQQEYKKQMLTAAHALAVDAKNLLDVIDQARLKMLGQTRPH

[6] = target: T1, Rhodopsin kinase GRK1 (Homo sapiens) (UniProt Q15835); test: Inhibition of human recombinant RHOK at 15 nM related to control ULK1
T1 sequence (whole entry): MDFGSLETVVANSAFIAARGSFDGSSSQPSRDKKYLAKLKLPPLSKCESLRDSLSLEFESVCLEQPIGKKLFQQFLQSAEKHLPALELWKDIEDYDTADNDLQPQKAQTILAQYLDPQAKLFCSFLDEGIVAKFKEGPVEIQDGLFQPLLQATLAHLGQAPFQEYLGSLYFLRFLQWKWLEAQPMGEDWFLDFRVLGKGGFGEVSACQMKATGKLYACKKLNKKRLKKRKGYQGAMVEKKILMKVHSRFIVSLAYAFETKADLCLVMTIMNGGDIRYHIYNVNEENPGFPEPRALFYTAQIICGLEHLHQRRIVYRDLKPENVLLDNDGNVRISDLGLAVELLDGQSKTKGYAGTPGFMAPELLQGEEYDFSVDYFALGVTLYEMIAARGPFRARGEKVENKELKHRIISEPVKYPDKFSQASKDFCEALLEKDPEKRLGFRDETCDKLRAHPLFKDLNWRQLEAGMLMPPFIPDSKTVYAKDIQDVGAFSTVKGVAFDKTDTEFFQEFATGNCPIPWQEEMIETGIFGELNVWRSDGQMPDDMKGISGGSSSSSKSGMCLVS

[7] = target: MAP/microtubule affinity-regulating kinase 3 (Homo sapiens) (UniProt P27448); test: Inhibition of human recombinant MARK3 at 40 nM related to control ULK1
Chain of MAP/microtubule affinity-regulating kinase 3 (Homo sapiens) (P27448 whole entry, looked up): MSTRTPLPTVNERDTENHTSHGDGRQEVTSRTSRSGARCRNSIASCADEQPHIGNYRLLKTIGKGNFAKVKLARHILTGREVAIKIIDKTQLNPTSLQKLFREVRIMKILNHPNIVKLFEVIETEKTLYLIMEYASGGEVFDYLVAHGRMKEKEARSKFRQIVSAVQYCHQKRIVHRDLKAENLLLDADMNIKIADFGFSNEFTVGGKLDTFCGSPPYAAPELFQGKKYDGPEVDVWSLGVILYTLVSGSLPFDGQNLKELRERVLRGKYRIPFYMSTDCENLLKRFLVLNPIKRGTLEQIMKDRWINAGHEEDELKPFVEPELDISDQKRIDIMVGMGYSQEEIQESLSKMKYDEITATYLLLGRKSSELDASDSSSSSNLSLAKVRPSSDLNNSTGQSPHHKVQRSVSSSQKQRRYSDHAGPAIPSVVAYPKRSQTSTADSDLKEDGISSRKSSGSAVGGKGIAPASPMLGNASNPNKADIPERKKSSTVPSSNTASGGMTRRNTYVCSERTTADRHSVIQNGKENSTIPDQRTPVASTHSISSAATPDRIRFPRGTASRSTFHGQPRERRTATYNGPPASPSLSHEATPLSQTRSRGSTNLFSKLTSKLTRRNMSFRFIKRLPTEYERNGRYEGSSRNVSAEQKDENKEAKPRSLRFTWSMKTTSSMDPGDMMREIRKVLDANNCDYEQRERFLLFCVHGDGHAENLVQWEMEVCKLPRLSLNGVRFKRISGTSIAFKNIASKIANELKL

[8] = target: T2, Ephrin type-A receptor 3 (Homo sapiens) (UniProt P29320); test: Inhibition of human recombinant EphA3 at 40 nM in presence of ATP by radiometric assay relative to control
T2 sequence (whole entry): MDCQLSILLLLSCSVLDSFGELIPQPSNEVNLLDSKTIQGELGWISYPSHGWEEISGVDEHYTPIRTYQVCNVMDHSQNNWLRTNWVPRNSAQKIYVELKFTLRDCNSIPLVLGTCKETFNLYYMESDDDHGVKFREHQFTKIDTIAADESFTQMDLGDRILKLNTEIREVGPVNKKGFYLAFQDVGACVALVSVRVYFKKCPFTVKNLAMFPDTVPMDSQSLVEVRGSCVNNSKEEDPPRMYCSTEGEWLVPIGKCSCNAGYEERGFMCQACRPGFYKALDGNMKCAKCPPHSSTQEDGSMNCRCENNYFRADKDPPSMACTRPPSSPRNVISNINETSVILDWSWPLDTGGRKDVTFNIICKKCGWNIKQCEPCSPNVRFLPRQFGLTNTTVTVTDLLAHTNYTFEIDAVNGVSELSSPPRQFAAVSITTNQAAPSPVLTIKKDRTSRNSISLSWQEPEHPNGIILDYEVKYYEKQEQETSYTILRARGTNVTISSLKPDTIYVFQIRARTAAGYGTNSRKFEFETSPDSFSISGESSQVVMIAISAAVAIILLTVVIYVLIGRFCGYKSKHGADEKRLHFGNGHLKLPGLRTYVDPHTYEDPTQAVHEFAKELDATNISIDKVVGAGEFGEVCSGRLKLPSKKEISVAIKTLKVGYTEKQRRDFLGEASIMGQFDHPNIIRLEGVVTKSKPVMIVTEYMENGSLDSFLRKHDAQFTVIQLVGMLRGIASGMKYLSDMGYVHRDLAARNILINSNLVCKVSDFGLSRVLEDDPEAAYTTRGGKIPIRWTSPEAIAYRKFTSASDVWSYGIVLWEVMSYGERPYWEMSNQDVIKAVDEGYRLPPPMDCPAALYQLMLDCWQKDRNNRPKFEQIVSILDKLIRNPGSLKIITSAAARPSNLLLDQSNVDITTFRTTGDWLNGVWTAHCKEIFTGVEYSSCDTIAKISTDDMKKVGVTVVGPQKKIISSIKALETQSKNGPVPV

[9] = target: RAF proto-oncogene serine/threonine-protein kinase (Homo sapiens) (UniProt P04049); test: Inhibition of human recombinant RAF1 at 40 nM related to control ULK1
Chain of RAF proto-oncogene serine/threonine-protein kinase (Homo sapiens) (P04049 whole entry): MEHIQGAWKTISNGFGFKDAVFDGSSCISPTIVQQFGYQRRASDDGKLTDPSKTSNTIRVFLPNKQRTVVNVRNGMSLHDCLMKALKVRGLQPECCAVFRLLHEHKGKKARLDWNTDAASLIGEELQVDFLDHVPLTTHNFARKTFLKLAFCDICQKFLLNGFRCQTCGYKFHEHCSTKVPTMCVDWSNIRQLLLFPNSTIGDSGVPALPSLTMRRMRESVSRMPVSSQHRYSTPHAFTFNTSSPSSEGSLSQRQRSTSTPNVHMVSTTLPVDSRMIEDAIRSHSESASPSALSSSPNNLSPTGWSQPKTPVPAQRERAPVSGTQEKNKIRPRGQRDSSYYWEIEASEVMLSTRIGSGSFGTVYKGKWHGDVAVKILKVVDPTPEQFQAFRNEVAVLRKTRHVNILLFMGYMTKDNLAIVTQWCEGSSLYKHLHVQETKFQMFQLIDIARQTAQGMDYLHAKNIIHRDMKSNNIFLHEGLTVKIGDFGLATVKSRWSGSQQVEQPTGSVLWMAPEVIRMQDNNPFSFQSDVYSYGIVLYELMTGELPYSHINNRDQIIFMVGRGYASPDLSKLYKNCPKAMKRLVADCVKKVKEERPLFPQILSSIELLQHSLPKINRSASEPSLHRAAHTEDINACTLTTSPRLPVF

[10] = target: T3, Calcium/calmodulin-dependent protein kinase type IV (Homo sapiens) (UniProt Q16566); test: Inhibition of human recombinant CaMK4 at 40 nM in presence of ATP by radiometric assay relative to control
T3 sequence (whole entry): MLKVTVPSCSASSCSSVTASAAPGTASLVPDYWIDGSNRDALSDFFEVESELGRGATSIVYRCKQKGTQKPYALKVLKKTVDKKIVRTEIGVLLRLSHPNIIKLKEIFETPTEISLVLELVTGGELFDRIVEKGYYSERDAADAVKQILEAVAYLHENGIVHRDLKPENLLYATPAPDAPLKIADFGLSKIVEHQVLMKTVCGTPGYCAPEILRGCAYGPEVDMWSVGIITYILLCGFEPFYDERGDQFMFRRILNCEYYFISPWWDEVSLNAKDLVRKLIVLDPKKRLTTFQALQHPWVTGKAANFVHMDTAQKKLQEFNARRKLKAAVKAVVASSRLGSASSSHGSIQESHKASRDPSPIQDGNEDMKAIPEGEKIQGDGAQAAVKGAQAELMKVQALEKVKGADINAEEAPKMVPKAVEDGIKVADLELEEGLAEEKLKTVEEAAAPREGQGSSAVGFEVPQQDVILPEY

- fold change (FC) [1]: 0.03
- inhibition [2]: 5%
SMILES: CNC(=O)c1ccccc1Oc1nc(Nc2cc(OC)c(OC)c(OC)c2)ncc1Br

- inhibition [3]: 0%
- fold change (FC) [4]: 0.08
- inhibition [5]: 0%
- fold change (FC) [6]: 0
SMILES: CC(C)[C@H](NC(=O)c1cc(-c2cnn3cc(-c4ccc(OCCN5CCCCC5)cc4)cnc23)cs1)C(F)(F)F

- fold change (FC) [7]: 0.21
- inhibition [8]: 15%
- fold change (FC) [9]: 0.01
- inhibition [10]: 0%
SMILES: O=C(N[C@@H](C1CC1)C(F)(F)F)c1cc(-c2cnn3cc(-c4ccc(F)cc4)cnc23)cs1
